# Test results taken from ChEMBL document CHEMBL2380254, “Optimization of tocotrienols as antiproliferative and antimigratory leads” (Eur J Med Chem, 2013).
# Legend:
# Type in all cases: functional
# HCT-15 = assay: Growth inhibition of human HCT15 cells assessed as cell growth at 10 uM after 48 hrs by sulforhodamine B assay; conditions: HCT-15, 48 h, read-out: Activity
# Method in brief: (§1)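 NCI-60 single-dose screen at 10 µM: cells in RPMI 1640 with 5% FBS, preincubated 24 h, then exposed 48 h at 37 °C. TCA fixation (16% final for suspension cells), SRB staining, absorbance 515 nm. Percent growth relative to time-zero and untreated control plates; negative values indicate cell kill.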
# OVCAR-3 [1] = assay: Growth inhibition of human OVCAR3 cells after 48 hrs by sulforhodamine B assay; conditions: OVCAR-3, 48 h
# Method in brief: (§2)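 NCI-60 panel cells grown in RPMI 1640 with 5% FBS and 2 mM L-glutamine, seeded at 5000–40,000 cells/well and preincubated 24 h. Five 10-fold dilutions (0.001–100 µM) from DMSO stocks were added for 48 h at 37 °C. Adherent cells were fixed with cold TCA (10% final) for 60 min at 4 °C, stained with 0.4% SRB, and read at 515 nm. GI50 was set where 100×(T−T0)/(C−T0)=50.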
# RXF 393 = assay: Growth inhibition of human RXF393 cells assessed as cell growth at 10 uM after 48 hrs by sulforhodamine B assay; conditions: RXF 393, 48 h, read-out: Activity
# Method in brief: (§3)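 Single-dose NCI-60 screen: adherent cells in RPMI 1640 with 5% FBS were exposed to 10 µM for 48 h at 37 °C after a 24 h preincubation. They were fixed in situ with cold TCA (10% final), stained with 0.4% SRB in 1% acetic acid, solubilized in 10 mM Tris base, and read at 515 nm. Percent growth was taken relative to time-zero and control plates.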
# CCRF-CEM [2] = assay: Growth inhibition of human CCRF-CEM cells assessed as cell growth at 10 uM after 48 hrs by sulforhodamine B assay; conditions: read-out: Activity; method in brief: as §1
# SNB-75 = assay: Growth inhibition of human SNB75 cells assessed as cell growth at 10 uM after 48 hrs by sulforhodamine B assay; conditions: SNB-75, 48 h, read-out: Activity
# Method in brief: (§4)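 Single-dose NCI-60 test at 10 µM. Cells were grown in RPMI 1640 with 5% FBS and 2 mM L-glutamine, preincubated 24 h, with T0 plates TCA-fixed. Exposure was 48 h at 37 °C, 5% CO2. Cells were fixed with cold TCA (final 10%, 4 °C, 60 min), stained with SRB and read at 515 nm. Percent growth was taken relative to T0 and untreated control; negative values denote cell kill.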
# NCI-H23 = assay: Growth inhibition of human NCI-H23 cells after 48 hrs by sulforhodamine B assay; conditions: NCI-H23, 48 h; method in brief: as §2
# LOX IMVI = assay: Growth inhibition of human LOXIMVI cells after 48 hrs by sulforhodamine B assay
# Method in brief: (§5)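 NCI-60 screen: cells in RPMI 1640 with 5% FBS and 2 mM glutamine, 5000–40,000 cells/well, preincubated 24 h. Five concentrations (10-fold dilutions; 100 to 0.001 µM) applied for 48 h at 37 °C. TCA fixation, SRB stain, absorbance at 515 nm. Time-zero plates included; GI50 where 100×(T−T0)/(C−T0)=50.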
# MOLT-4 = assay: Growth inhibition of human MOLT4 cells after 48 hrs by sulforhodamine B assay; conditions: MOLT-4, 48 h
# Method in brief: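 NCI-60 suspension lines in RPMI 1640 with 5% FBS and 2 mM L-glutamine, preincubated 24 h. A five-concentration 10-fold series (0.001–100 µM) was given for 48 h at 37 °C. Settled cells were fixed with 80% TCA (16% final), stained with SRB, and read at 515 nm. GI50 was taken where 100×(T−T0)/(C−T0)=50, with T0 plates fixed at drug addition.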
# SK-MEL-28 = assay: Growth inhibition of human SK-MEL-28 cells assessed as cell growth at 10 uM after 48 hrs by sulforhodamine B assay; conditions: SK-MEL-28, 48 h, read-out: Activity; method in brief: as §3
# UACC-62 = assay: Growth inhibition of human UACC62 cells assessed as cell growth at 10 uM after 48 hrs by sulforhodamine B assay; conditions: UACC-62, 48 h, read-out: Activity; method in brief: as §4
# OVCAR-3 [3] = assay: Growth inhibition of human OVCAR3 cells assessed as cell growth at 10 uM after 48 hrs by sulforhodamine B assay; conditions: OVCAR-3, 48 h, read-out: Activity; method in brief: as §3
# UACC-257 = assay: Growth inhibition of human UACC257 cells after 48 hrs by sulforhodamine B assay; conditions: UACC-257, 48 h
# Method in brief: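 NCI-60 five-dose screen. Cells were grown in RPMI 1640 with 5% FBS and 2 mM L-glutamine, plated at 5000–40,000 cells/well and incubated 24 h before dosing, with T0 plates TCA-fixed. DMSO stocks were diluted to doses of […] and exposed 48 h at 37 °C, 5% CO2. Cells were fixed with cold TCA (final 10%, 60 min, 4 °C), stained with 0.4% SRB in 1% acetic acid for 10 min, solubilized in 10 mM trizma base and read at 515 nm. GI50 is where 100×(T−T0)/(C−T0)=50.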
# SR [4] = assay: Growth inhibition of human SR cells after 48 hrs by sulforhodamine B assay
# Method in brief: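 Suspension leukemia line in RPMI 1640 with 5% FBS and 2 mM L-glutamine, NCI-60 five-dose format ([…]), 48 h at 37 °C. Settled cells were fixed with 80% TCA (final 16%), stained with SRB and read at 515 nm. GI50 is where 100×(T−T0)/(C−T0)=50, with T0 measured at dosing.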
# SR [5] = assay: Growth inhibition of human SR cells assessed as cell growth at 10 uM after 48 hrs by sulforhodamine B assay; conditions: read-out: Activity
# Method in brief: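 Suspension line in RPMI 1640 with 5% FBS, single 10 µM dose for 48 h. Settled cells were fixed with TCA (final 16%), then SRB-stained and read at 515 nm. Percent growth was taken versus T0 and control; negative values denote cytotoxicity.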
# [6] = Growth inhibition of human HCC2998 cells assessed as cell growth at 10 uM after 48 hrs by sulforhodamine B assay; conditions: HCC 2998, 48 h, read-out: Activity; method in brief: as §1
# ACHN = assay: Growth inhibition of human ACHN cells assessed as cell growth at 10 uM after 48 hrs by sulforhodamine B assay; conditions: read-out: Activity; method in brief: as §1
# A498 = assay: Growth inhibition of human A498 cells assessed as cell growth at 10 uM after 48 hrs by sulforhodamine B assay; conditions: A498, 48 h, read-out: Activity; method in brief: as §1
# COLO 205 = assay: Growth inhibition of human COLO205 cells after 48 hrs by sulforhodamine B assay; conditions: COLO 205, 48 h; method in brief: as §5
# [7] = Growth inhibition of human EKVX cells assessed as cell growth at 10 uM after 48 hrs by sulforhodamine B assay; conditions: read-out: Activity; method in brief: as §1
# OVCAR-5 = assay: Growth inhibition of human OVCAR5 cells after 48 hrs by sulforhodamine B assay; conditions: OVCAR-5, 48 h; method in brief: as §2
# CCRF-CEM [8] = assay: Growth inhibition of human CCRF-CEM cells after 48 hrs by sulforhodamine B assay; method in brief: as §5
# Malme-3M = assay: Growth inhibition of human MALME-3M cells after 48 hrs by sulforhodamine B assay; method in brief: as §2
SMILES,GI50 (OVCAR-3 [1]) [nM],growth at 10 µM (RXF 393) [%],growth at 10 µM (CCRF-CEM [2]) [%],growth at 10 µM (SNB-75) [%],GI50 (NCI-H23) [nM],GI50 (LOX IMVI) [nM],GI50 (MOLT-4) [nM],growth at 10 µM (SK-MEL-28) [%],growth at 10 µM (UACC-62) [%],growth at 10 µM (OVCAR-3 [3]) [%],GI50 (UACC-257) [nM],GI50 (SR [4]) [nM],growth at 10 µM (SR [5]) [%],growth at 10 µM [6] [%],growth at 10 µM (ACHN) [%],growth at 10 µM (A498) [%],GI50 (COLO 205) [nM],GI50 (OVCAR-5) [nM],GI50 (CCRF-CEM [8]) [nM],GI50 (Malme-3M) [nM],other results
CC(C)=CCC/C(C)=C/CC/C(C)=C/CC[C@]1(C)CCc2c3c(cc(C)c2O1)OCN(CCCCO)C3,17200,-96.3,-0.6,41.5,17500,11300,16200,0.63,68.5,-20.8,11400,7260,-40.9,-88.7,-57.1,103,3050,17300,14500,22400,growth at 10 µM (HCT-15): -53.9%; growth at 10 µM [7]: 85.4%
CC(C)=CCC/C(C)=C/CC/C(C)=C/CC[C@]1(C)CCc2c3c(cc(C)c2O1)OCN(CCCCCCCCO)C3,811,-97.1,-29.7,-61.4,4400,622,996,-89.2,-15.3,-85.4,656,785,-53.3,-90.9,-97.6,117,886,2730,865,7150,growth at 10 µM (HCT-15): -10.9%; growth at 10 µM [7]: -53.4%
CC(C)=CCC/C(C)=C/CC/C(C)=C/CC[C@]1(C)CCc2c3c(c(C)c(C)c2O1)OCN(CCCCCCCCO)C3,2790,-10.7,10.4,74.3,3160,3290,3260,82.9,93.1,31.7,2960,2650,-37.8,-87,79.6,117,2780,2830,3340,3140,growth at 10 µM (HCT-15): 75.3%
CC(C)=CCC/C(C)=C/CC/C(C)=C/CC[C@]1(C)CCc2c3c(cc(C)c2O1)OCN(CCCCCCO)C3,702,-95.6,-20.6,-1.37,4570,636,835,-49.6,75.8,-61.6,620,670,-38,-89.1,-39.7,121,717,2550,866,6250,growth at 10 µM (HCT-15): 5.75%
CC(C)=CCC/C(C)=C/CC/C(C)=C/CC[C@]1(C)CCc2c3c(cc(C)c2O1)OCN(CCCO)C3,2110,-90.5,28.6,33.9,1880,1690,1920,-50.7,93,-38.4,1790,1040,-32.1,-82.9,42.5,106,1980,1770,2590,2100,growth at 10 µM (HCT-15): 0.85%; growth at 10 µM [7]: 82.7%
CC(C)=CCC/C(C)=C/CC/C(C)=C/CC[C@]1(C)CCc2c3c(c(C)c(C)c2O1)OCN(CCCCO)C3,3850,78.2,39.9,74.2,> 10000,2220,3460,106,96.6,79.9,1730,2470,-11.1,-61.8,78.8,116,2090,> 10000,3450,> 10000,growth at 10 µM [7]: 108%
